# HUVEC inhibit – inhibitors of human endothelial cell proliferation; hit rate 1.1% among 86,000; HUVEC proliferation, CellTiter-Glo luminescence, 72 h; active compounds read low; AID 648; viability, % at 10 µM (by protocol);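 active means viability at or below 30%; inactive means viability above 30%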;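 further: 100% = median luminescence of DMSO-only cell control wells on each plate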
# Pyk2 oligo antag – Pyk2 (human) oligomerization antagonism; Q14289; Q293 cells, Pyk2 FERM NanoBiT luminescence; active compounds read low; z-score (the deposit names both 25 µM and 10 µM); hit rate 0.83% among 99,000;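 active means Z-score of -3 or lower, scaled per plate to the spread of control and sample wells; inactive means z-score above -3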;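 further: negative z-score means lost luminescence so less FERM oligomerization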
# Target sequence (Q14289 whole entry, looked up): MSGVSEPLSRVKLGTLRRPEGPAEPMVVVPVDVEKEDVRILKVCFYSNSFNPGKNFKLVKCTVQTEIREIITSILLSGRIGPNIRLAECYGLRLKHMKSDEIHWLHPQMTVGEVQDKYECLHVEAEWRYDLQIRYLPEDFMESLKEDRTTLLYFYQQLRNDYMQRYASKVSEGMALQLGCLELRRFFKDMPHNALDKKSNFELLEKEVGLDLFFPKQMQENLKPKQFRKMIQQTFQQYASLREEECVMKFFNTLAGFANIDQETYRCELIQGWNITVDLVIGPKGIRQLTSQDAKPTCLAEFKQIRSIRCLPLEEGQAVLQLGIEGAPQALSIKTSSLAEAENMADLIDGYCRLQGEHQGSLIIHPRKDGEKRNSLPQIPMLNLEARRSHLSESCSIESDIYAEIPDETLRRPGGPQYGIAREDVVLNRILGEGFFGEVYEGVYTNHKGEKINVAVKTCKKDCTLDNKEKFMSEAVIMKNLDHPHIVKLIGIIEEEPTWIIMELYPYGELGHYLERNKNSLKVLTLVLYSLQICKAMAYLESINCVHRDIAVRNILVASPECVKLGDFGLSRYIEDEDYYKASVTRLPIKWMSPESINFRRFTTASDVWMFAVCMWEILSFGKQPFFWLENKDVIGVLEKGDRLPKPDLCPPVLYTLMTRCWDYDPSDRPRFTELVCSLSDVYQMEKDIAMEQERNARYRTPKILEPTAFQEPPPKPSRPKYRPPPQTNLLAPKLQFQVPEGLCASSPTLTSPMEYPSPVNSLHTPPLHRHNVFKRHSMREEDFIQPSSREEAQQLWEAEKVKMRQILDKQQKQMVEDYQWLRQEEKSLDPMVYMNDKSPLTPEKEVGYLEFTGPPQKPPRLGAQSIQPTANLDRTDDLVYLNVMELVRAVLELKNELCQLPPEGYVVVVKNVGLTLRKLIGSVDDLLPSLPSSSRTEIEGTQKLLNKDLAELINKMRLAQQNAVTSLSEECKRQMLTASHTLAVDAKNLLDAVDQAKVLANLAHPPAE
# H69AR inhibit – blocks growth of human H69AR lung tumor cells. H69AR lung tumor viability, ATP luminescence, 72 h; active compounds read low. viability, % at 10 µM. hit rate 6% among 85,000. AID 598;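 active means viability at or below 40%; inactive means viability above 40%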;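 further: multidrug resistant small cell line overexpressing MRP-1 efflux transporter; 100% = mean luminescence of untreated control wells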
# Jurkat tox 60K – cytotoxic compounds reducing Jurkat cell viability; Jurkat E6.1 viability, ATP luminescence, 48 h; inhibition, % at 4 µM; hit rate 1.2% among 56,000;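 active means inhibition above the mean inhibition of all tested compounds plus 3 SD, cut at about 28% in these data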
# Fibroblast inh – blocks proliferation of human lung fibroblasts; LL 47 human lung fibroblast viability, ATP luminescence; active compounds read low; viability, % at 10 µM; hit rate 1.1% among 85,000; AID 719;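 active means viability at or below 50% in the single dose screen; inactive means viability above 50%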;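 further: compound exposure lasted 72 h before the ATP readout; 100% = median luminescence of untreated cell-only wells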
#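 Test system: LL 47 human lung fibroblasts / Quantity: 1,150 cells in each well / Medium: IMEM growth medium with 15% fetal bovine serum / Incubation: 72 h compound exposure at 37 °C after overnight plating / Detection: CellTiter-Glo luminescence measuring cellular ATP / Read-out: % viability versus median cells-only luminescence / Benchmarks: cell-only wells, no compound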
# cytoskel mod – modifiers of cytoskeleton assembly. HUVEC TNFa F-actin phalloidin imaging, high content. inhibition, % at 2 µM. hit rate 0.18% among 91,000;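 active means inhibition above the batch mean plus 3 SD and confirmed as a hit by visual image inspection, cut at about 30% in these data, passing the limit was not always enough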
# An asterisk follows results filed as active; · = no result shown. In the library only some 6% were active in any assay of this set; here they are far more common.
SMILES,HUVEC inhibit,Pyk2 oligo antag,H69AR inhibit,Jurkat tox 60K,Fibroblast inh,cytoskel mod
O=C(Nc1ccc(N2CCN(C(=O)c3ccccc3)CC2)c(Cl)c1)c1ccc(Br)o1,·,-2.1,·,·,·,8
CNC(=O)COC(=O)c1cc(=O)[nH]c2ccccc12,90,-0.28,98,·,100,20
O=C(/C=C/Sc1ccccc1)c1ccc(Cl)cc1,49,-0.29,1.6*,·,33*,-2
O=C(/C=C/Nc1ccccc1)c1ccccc1,80,-1.1,95,·,99,-26
CCOc1cc(C)c(Cl)cc1S(=O)(=O)NCc1ccc2c(c1)OCO2,81,0.24,22*,11,97,-12
CN(C)/N=C/C=C1\CC/C(=C\c2ccc(Br)cc2)C1=O,82,0.64,24*,·,96,·
COc1ccc(N2CCN(C(=O)c3c(-c4ccccc4)noc3C)CC2)cc1,106,·,106,-13,96,6
Cc1ccc(C(=O)Nc2ccccc2N2CCN(C(=O)C(C)C)CC2)cc1,94,-0.76,81,2,104,-10
COc1ccc(/C=N/NC(=O)CSc2nnc(CCCc3ccc(OC)c(C)c3)o2)cc1,·,1.2,·,·,·,-16
COc1ccc(CNC(=O)Nc2cccc3ccccc23)cc1,81,-0.18,98,·,103,2
Cc1ccc(NC(=O)N(Cc2ccc3c(c2)OCO3)Cc2cc3cc4c(cc3[nH]c2=O)OCCO4)cc1,81,0.01,85,8,89,3
c1cc2c3c(cccc3c1)C(N1CCN(C3=Nc4cccc5cccc3c45)CC1)=N2,85,·,7.7*,·,91,15
CN(C)/C=N/c1cnc(C(=O)c2ccc(Cl)cc2)n1C,100,0.46,107,-2,100,11
CCOC(=O)C1=C(C)N2C(=C(C#N)[C@@H]1c1ccc(C(=O)OC)cc1)SC[C@@]2(O)C(C)(C)C,80,-1.3,72,-5,92,15
CC(=O)CC(=O)Nc1ccccc1NC(C)=O,103,0.98,94,-5,94,6
O=C(CSc1nc2c(c(=O)n1-c1ccc(Br)cc1)SCC2)Nc1nccs1,65,-1.7,36*,5,86,·
Nc1cc2c(cc1C(=O)c1ccc(Cl)cc1)OCCO2,77,-0.86,52,·,84,-22
Nc1c(C(=O)C2CC2)sc2nc(-c3cccs3)cc(C(F)(F)F)c12,32,0.63,12*,·,101,17
C[C@H](Nc1ncnc2sc3c(c12)CCC3)C(=O)O,96,-1.1,99,·,100,-10
COc1ccc(-c2nnc(SCC(=O)Nc3sc4c(c3C#N)CCCC4)n2-c2ccccc2)cc1,3.7*,0.47,2.3*,·,27*,-15
O=S(=O)(c1ccc(Br)s1)N1CCN(c2ccccc2)CC1,89,-0.49,92,11,100,36*
CCC1Oc2ccc(C)cc2N(CC(=O)N(Cc2ccncc2)Cc2ccco2)C1=O (centres undefined),96,0.68,34*,·,121,-1
Cc1ccc(C(=O)Nc2ncc(Cc3ccc(F)cc3)s2)o1,30*,-0.81,89,0,92,3
O=C(Nc1ccc(Cl)cc1)N1CCCN(Cc2ccccc2F)C1,91,0.66,77,·,93,4
CCN(CC)S(=O)(=O)c1ccc(NC(=O)C(OC)c2ccccc2)cc1 (centres undefined),84,0.55,84,5,96,19
SMILES,HUVEC inhibit,Pyk2 oligo antag,H69AR inhibit,Jurkat tox 60K,Fibroblast inh,cytoskel mod
Cc1nnc(NC(=O)Cn2cnc3c2c(=O)n(C)c(=O)n3C)s1,100,-0.04,94,·,98,0
CCN1C(=O)C(F)(CC)C(=O)c2ccccc21 (centres undefined),·,0.1,·,·,·,·
CCc1ccc(OCC(=O)Nc2ccc3c(c2)COC3=O)cc1,97,0.56,92,·,103,16
CC(=O)N/N=C/c1ccc(OCCOc2ccc(Br)cc2)cc1,·,1.7,·,·,·,·
COC(=O)Nc1ccc(S(=O)(=O)N2CCCCCC2)cc1,80,-2,75,1,90,7
CCCn1c(NCc2c[nH]c3ccccc23)nc2ccccc21,79,0.35,52,·,90,·
CC1CCN(c2nc3ccc(C(=O)N4CCN(Cc5ccc6c(c5)OCO6)CC4)cc3s2)CC1,80,·,72,·,96,6
CC(C)C1C(c2ccccc2)N(C)C(c2ccccc2)CC1(O)c1ccccc1 (centres undefined),61,0.01,20*,·,83,-5
CC1=CC(C)=Nc2ccc(C)cc2N1,97,0.67,18*,0,100,18
Cc1cnc(NC(=O)c2cc3c(C)nn(-c4ccccc4)c3s2)s1,64,-0.71,26*,·,62,-5
C=CCOC(=O)C1=C(C)NC(SC)=C(C#N)C1c1cccs1 (centres undefined),55,-2.4,20*,·,65,-18
CC(C)(C)c1ccc(C(=O)Nc2ccc(NC(=O)c3ccco3)cc2)cc1,43,1.9,33*,·,28*,0
C=CCn1c(O)c(C2=c3ccccc3=NC2=O)sc1=Nc1ccc(O)cc1,·,·,·,0,·,·
CCOC(=O)c1c(-c2ccccc2)oc2ccc(O)c(CN3CCCC3)c12,3.5*,0.53,5.3*,·,59,-25
O=C1C(N2CCOCC2)=C(n2nnc3ccccc32)C(=O)c2ccccc21,2.2*,-0.44,1.4*,·,2.4*,-14
CCOc1ccc2c(c1)-c1c(ssc1=S)C(C)(C)N2C,77,-1.2,32*,·,97,-23
CC(C)CC(=O)n1sc(NC(=O)c2ccccc2)nc1=O,·,-0.16,·,·,·,50
COc1cc(/C=N/NC(=S)NCCN2CCOCC2)ccc1O,·,1.7,·,·,·,·
CCn1cc(C(=O)OCC(=O)NCc2ccc3c(c2)OCO3)c(=O)c2ccc(C)nc21,91,0.98,11*,-5,106,-7
CCOC(=O)Nc1ccc2c(c1)N(C(=O)CCN1CCOCC1)c1ccccc1S2=O (centres undefined),73,-0.81,1.9*,15,74,7
CCCCN(CCCC)S(=O)(=O)c1ccc(NC(=O)Cc2cccs2)cc1,77,-3.2*,64,·,90,-14
COC(=O)c1cc(COC(=O)c2cccnc2SC)oc1C,92,-0.95,104,-1,96,8
COc1ccccc1NC(=O)c1cc2ccc(O)cc2o/c1=N\O,81,-2.3,36*,12,96,4
COc1ccc(/C(N)=N/OC(=O)c2cccc([N+](=O)[O-])c2C)cc1OC,70,0.81,36*,·,93,-18

# Source: PubChem
